Assay outcomes deposited in PubChem BioAssay by several laboratories.
This is a sample that favours compounds with a hit; in the whole collection about 4.8% have one here.
HSF1 inhib – HSF1 inhibition | NIH3T3-HGL HSE-luciferase, MG132-induced, luminescence 8 h; hits give low values | activity change, negative = inhibition, % at 7.5 µM (by protocol) | hit rate 0.77% among 300,000 | AID 2098;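 active = more than half of replicate wells show activity change below -50%, luminescence cut by over half; inconclusive = some wells, but at most half, below -50%; inactive = no replicate well below -50%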;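 also: luciferase reports HSF-1 transcriptional activity via heat shock element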
Jurkat NFkB inh – lowers PMA/ionomycin-induced NF-kB signal in Jurkat cells; PMA/ionomycin-induced NF-kB luciferase reporter, luminescence; inhibition, % at 4 µM; hit rate 0.53% among 330,000; in the data active = inhibition above about 50%
GPR7 antag – blocks human GPR7 receptor signaling | P48145 | GPR7-expressing cells, fluorescence antagonist assay | inhibition, % at 4.4 µM | hit rate 1.1% among 290,000 | AID 1861; in the data active = inhibition above about 16%, passing the limit was not always enough;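 also: cells stimulated with the agonist NPW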
Target sequence (P48145 whole entry, looked up): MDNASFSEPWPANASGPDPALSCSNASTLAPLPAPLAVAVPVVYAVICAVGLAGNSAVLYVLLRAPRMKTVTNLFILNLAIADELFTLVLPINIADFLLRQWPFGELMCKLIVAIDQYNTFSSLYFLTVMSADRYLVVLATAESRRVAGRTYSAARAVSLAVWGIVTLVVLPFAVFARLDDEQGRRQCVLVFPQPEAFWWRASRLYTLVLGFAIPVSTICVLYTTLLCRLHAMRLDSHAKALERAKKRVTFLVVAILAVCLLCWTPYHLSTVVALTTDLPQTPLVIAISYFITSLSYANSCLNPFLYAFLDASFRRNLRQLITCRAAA
697 NFkB inh – inhibitors of the PMA/ionomycin-induced NF-kB reporter in 697 B cells; 697 B-cell NF-kB luciferase reporter, 16 h; AID 435022; hit rate 0.33% among 330,000; inhibition, % at 4 µM; in the data active = inhibition above about 35%
HSF1 activator – increases HSF-1 driven luciferase reporter signal; activation, % at 9 µM; NIH3T3-HGL HSF-1 luciferase reporter, MG132, 8 h; 100% = twice DMSO control signal; hit rate 1.7% among 300,000;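 active = mean replicate activation of at least 50% with a set share of replicates each reaching 50%; inconclusive = only one of those two conditions met; inactive = mean below 50% and too few replicates reaching it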
T cruzi inh – blocks replication of Trypanosoma cruzi; inhibition, % (concentration not given with the values); hit rate 1.4% among 300,000; T. cruzi beta-gal in NIH3T3, luminescence, 90 h; AID 1885;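 active = mean inhibition across valid replicates above about 55%, limit read from the data; inconclusive = mean below that limit but half or more replicates reach it; inactive = mean below it, under half of replicates reach it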;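 also: signal also drops with host cell toxicity which is not excluded here; higher percent means less beta-gal luminescence so fewer parasites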
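Read-out: Parasite load inhibition, % | Test system: Mouse NIH/3T3 fibroblasts infected with β-gal-expressing T. cruzi Tulahuen C4 | Amount: 5,000 cells/well | Medium: DMEM, 2% fetal bovine serum | Signal: GalScreen β-gal luminescence, detergent lysis, 60 min | Timing: 3 h attach, ≥90 h co-culture | Also added: Tulahuen C4 trypomastigotes, 5000/well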
697 NFkB conf – inhibitors of the PMA/ionomycin-induced NF-kB reporter in 697 B cells, retest; hit rate 35% among 2,000; shares compounds with 697 NFkB inh; inhibition, % at 4 µM; 697 B-cell NF-kB luciferase, 16 h; in the data active = inhibition mostly above about 28%, no sharp cut-off; inactive = mostly below about 22%
Each line names hits and unclear results; the compound was inactive in the other large screens (follow-up assays come after a bar, where shown).

COc1ccc(OC)c(S(=O)(=O)Nc2ccc(-c3ccc4nnc(C)n4n3)cc2)c1	697 NFkB inh 50.2 (no result: GPR7 antag) | 697 NFkB conf 39.0
CCN1C(=O)c2cccc3c(S(=O)(=O)NCC4CCCO4)ccc1c23 (stereo not given)	697 NFkB inh 37 | 697 NFkB conf 59
COc1ccc(/C=C\C(=O)O[C@@H]2C(O)C(O[C@@H]3OC(C)[C@H](O[C@@H]4OCC(O[C@H]5O[C@H](CO)[C@@H](O)C(O)C5O)C(O)C4O)C(O)C3O)[C@H](OC(=O)[C@]34CCC(C)(C)C[C@@H]3C3=CCC5[C@@]6(C)CC(O)C(O[C@@H]7OC(CO)C(O)[C@H](O)[C@H]7O)[C@@](C)(C(=O)O)C6CC[C@@]5(C)[C@]3(CO)CC4)O[C@H]2C)cc1 (stereo not given in full)	697 NFkB inh 49.2 (no result: HSF1 inhib, GPR7 antag, HSF1 activator, T cruzi inh) | 697 NFkB conf 43.7
CC(C)C(=O)Nc1ccc(-c2nc3cccnc3o2)cc1	none
Cc1csc(NC(=O)c2ccc(C)c([N+](=O)[O-])c2)n1	none | 697 NFkB conf inactive
C[C@H](N)c1nnc(SCC(=O)c2ccc(Cl)cc2)o1	none
CCC(C)(O)c1[nH]c2ccc(C(F)(F)F)cc2c1C (stereo not given)	none
O=C1c2ccccc2C(=O)C1c1ccnc2ccccc12	none | 697 NFkB conf inactive
CC1(C)C([N+](=O)[O-])C(c2ccc(F)cc2)NC(c2ccc(F)cc2)C1[N+](=O)[O-] (stereo not given)	none
c1coc(CNc2c3c(nc4ncnn24)CCCC3)c1	none
Cn1c(=O)[nH]c(=O)c2c1nc(N1CCOCC1)n2CCc1ccccc1	697 NFkB inh 47.1 | 697 NFkB conf inactive
CCOC(=O)CSc1nc2sc(C)c(C)c2c(=O)n1N	none
CC1=CC(C)(C)Nc2ccc(OC(=O)c3cccnc3)cc21	697 NFkB inh 66 | 697 NFkB conf 62
CCCOc1ccc(NC(=O)C(=O)NCCCn2ccnc2)cc1	697 NFkB inh 56 | 697 NFkB conf 53
COc1ccc(NC(=S)NCc2ccccc2)c(OC)c1	697 NFkB inh 42.8 | 697 NFkB conf 29.9
Cc1csc(NC(=O)c2cc3ccccc3o2)n1	697 NFkB inh 36 (no result: HSF1 inhib, GPR7 antag, HSF1 activator, T cruzi inh) | 697 NFkB conf inactive
CCN1C(=O)c2cccc3c(S(=O)(=O)Nc4ccccc4)ccc1c23	697 NFkB inh 52, HSF1 activator 59 | 697 NFkB conf 43
Cn1c(=O)[nH]c(=O)c2c1nc(N1CCOCC1)n2CCSc1nnnn1-c1ccccc1	697 NFkB inh 38.2 | 697 NFkB conf inactive
COc1ccc(C(C(=O)NCC2CCCO2)N(C(=O)CNC(=O)c2cccs2)c2ccc(C(C)=O)cc2)cc1OC (stereo not given)	none
COc1cc(OC)cc(-c2cc3nc(C)c(CCC(=O)Nc4nc(C)cs4)c(C)n3n2)c1	697 NFkB inh 36.3 | 697 NFkB conf 39.4
CCO[C@@H]1OC(C(=O)NCc2nc3ccccc3[nH]2)=C[C@H](C2CC2)[C@H]1CCCO	none
Oc1ccc(/C=N/Nc2nc(N3CCCCCC3)nc(N3CCCCCC3)n2)c(O)c1	none
Cc1nc2cc(-c3ccc(Cl)cc3)nn2c(C)c1CCC(=O)NCc1ccco1	697 NFkB inh 43 | 697 NFkB conf 31
O=C(COc1ccc(F)cc1)Nc1nc(-c2ccccn2)cs1	none (no result: GPR7 antag)
COc1cc(S(C)=O)ccc1-c1nc2ncccc2[nH]1 (stereo not given)	none (no result: HSF1 inhib, GPR7 antag, HSF1 activator, T cruzi inh)
O=C(NCc1ccccc1)C1=C[C@H](C2CCCCC2)C[C@H](OCc2ccc(CO)cc2)O1	none | 697 NFkB conf inactive
Cc1ccc(S(=O)(=O)CC2CSc3nc4ccccc4n32)cc1 (stereo not given)	697 NFkB inh 61.8 | 697 NFkB conf 75.2
O=C(NCc1cccnc1)/C(=C/c1ccc(-c2cccc(Cl)c2)o1)S(=O)(=O)c1ccccc1	HSF1 activator inconclusive
Nc1c(NC=O)c(=O)n(Cc2ccccc2)c(=O)n1Cc1ccccc1	none (no result: GPR7 antag)
COc1ccccc1N(CC(=O)Nc1cccc(C(F)(F)F)c1)S(C)(=O)=O	none
COC(=O)c1ccc(N=c2sc(C(=O)OC)cc(=O)n2C)cc1	none (no result: HSF1 inhib, Jurkat NFkB inh, 697 NFkB inh, HSF1 activator, T cruzi inh)
CC1=CC(C)(C)Nc2ccc(OC(=O)C(C)N3C(=O)c4ccccc4C3=O)cc21 (stereo not given)	697 NFkB inh 67 | 697 NFkB conf 55
CC(C)(CSc1ncccn1)NS(=O)(=O)c1ccccc1	697 NFkB inh 39.3 | 697 NFkB conf inactive
O=C(CN1C(=O)NC(c2ccccc2)(c2ccccc2)C1=O)NCCc1ccc(F)cc1	none (no result: HSF1 inhib, GPR7 antag, HSF1 activator, T cruzi inh)
Cc1ccc2c(c1)COc1c3ccc(C(=O)NC(C)C)cc3nn1-2	none (no result: GPR7 antag) | 697 NFkB conf inactive
COc1ccc(NC(=O)C2CCCN2C(=O)OCc2ccccc2)c(OC)c1 (stereo not given)	697 NFkB inh 35.8 | 697 NFkB conf inactive
O=C(N[C@H]1C/C=C\C[C@H](CC(=O)N(CCO)Cc2ccccc2)C(=O)N[C@H](Cc2c[nH]c3ccccc23)COC1=O)OCC1c2ccccc2-c2ccccc21	none (no result: HSF1 inhib, GPR7 antag, HSF1 activator, T cruzi inh)
Cc1cc(C)c2nc(-c3cccc(Cl)c3)c(C)c(C(=O)N3CCOCC3)c2c1	none
COc1ccc2nc(Sc3c([N+](=O)[O-])nc(C)n3Cc3ccccc3)[nH]c2c1	697 NFkB inh 38.8, HSF1 activator 106.7 | 697 NFkB conf 47.0
CCOC(=O)C1=NN(C(=O)Cc2ccccc2)C(O)(C(C)(C)C)C1 (stereo not given)	none (no result: Jurkat NFkB inh, 697 NFkB inh)
NC(=O)C1(N2CCCCC2)CCN(C(=S)Nc2cc(F)cc(F)c2)CC1	none
Cc1ccc(-n2nnc(-c3nccn3C)n2)cc1	none
COc1ccc2nc(Nc3ccc4c(c3)OCO4)sc2c1	none
O=C(C[C@@H]1C/C=C\C[C@@H](Cc2ccc(F)cc2)C(=O)OC[C@H]2CCCN2C1=O)NCCO	none (no result: HSF1 inhib, GPR7 antag, HSF1 activator, T cruzi inh)
Cc1cc(N(C)C)ccc1N=Nc1ccc(N)cc1	697 NFkB inh 69 (no result: GPR7 antag) | 697 NFkB conf 79
COc1cccc(CNC(=O)CSc2nc3c(oc4ccccc43)c(=O)n2CC2CCCO2)c1 (stereo not given)	none (no result: GPR7 antag)
CCOC(=O)c1c(N)sc(C(N)=O)c1C	none
Cc1ccc(SCC(=O)Nc2cc(S(=O)(=O)N3CCCCC3)ccc2C)cc1	none (no result: HSF1 inhib, GPR7 antag, HSF1 activator, T cruzi inh)
COc1ccc2nc(NC(=O)Nc3ccccc3OC)sc2c1	none | 697 NFkB conf inactive
COc1ccc(C(=O)Cc2cc(OC)c(OC)cc2C(=O)c2ccccc2F)cc1OC	none
CCN1CCN(c2cc(C)c3cc(NC(=O)CCC(=O)Nc4ccc(OC)c(OC)c4)ccc3n2)CC1	none
Cn1nc(C(=O)Nc2ccc(S(=O)(=O)Nc3ncccn3)cc2)ccc1=O	none
COc1cc(CCC(=O)OCC(=O)Nc2sccc2C(N)=O)cc(OC)c1OC	none (no result: HSF1 inhib, GPR7 antag, HSF1 activator, T cruzi inh)
NC(=O)COc1cccc(/C=N/NC(=O)c2ccc(-n3cccc3)cc2)c1	697 NFkB inh 51.8 | 697 NFkB conf inactive
Cc1cc(C)nc(NC2=NCC(=O)N2c2ccc(F)c(Cl)c2)n1	697 NFkB inh 39.8 | 697 NFkB conf inactive
CC(=O)NNC(=O)c1nc(-c2ccccc2)c(C)o1	none (no result: HSF1 inhib, HSF1 activator, T cruzi inh)
CCOc1ccc(Nc2nc(NCC3CCCO3)c3ccccc3n2)cc1 (stereo not given)	none
COCCn1c(SC(C)C(=O)Nc2ncc(Cl)cc2Cl)nc2ccccc21 (stereo not given)	none | 697 NFkB conf inactive
O=C(Nc1ccccc1C(=O)Nc1ccncc1)c1cccc([N+](=O)[O-])c1	none
CC(/C=N/NC(=O)c1ccncc1)=C\c1ccccc1	none
CCN1C(=O)c2cccc3c(S(=O)(=O)Nc4ccncc4)ccc1c23	697 NFkB inh 37 | 697 NFkB conf inactive
COc1cc(-c2nc3ccc(N4CCN(C)CC4)cc3[nH]2)cc(OC)c1OC	697 NFkB inh 38 | 697 NFkB conf 31
